The values below come from ChEMBL document CHEMBL1146857 (J Med Chem, 2006).

Experiment [1] concerns HCT-116. Description: Increase in acetylated alpha-tubulin accumulation in human HCT116 cells after 8 hrs. It is filed as functional, cell-based. The gist of the method: (§1)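 HCT116 cells were treated for 8 h in McCoy5A medium with 0.1% DMSO over a range of concentrations. Acetylated α-tubulin and histone H4 were detected by Western blot and quantified, and EC50 values were estimated from the concentration curves.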

Experiment [2] concerns HCT-116. Description: Increase in acetylated histone H4 accumulation in human HCT116 cells after 8 hrs. It is filed as functional, cell-based. In a few lines: as §1
In experiment [3] the target is Histone deacetylase 1 (Homo sapiens, UniProt Q13547). Description: Inhibition of HDAC1.
Experiment [4] deals with T1, Protein deacetylase HDAC6 (Homo sapiens, UniProt Q9UBN7).
T1 sequence (Q9UBN7 whole entry): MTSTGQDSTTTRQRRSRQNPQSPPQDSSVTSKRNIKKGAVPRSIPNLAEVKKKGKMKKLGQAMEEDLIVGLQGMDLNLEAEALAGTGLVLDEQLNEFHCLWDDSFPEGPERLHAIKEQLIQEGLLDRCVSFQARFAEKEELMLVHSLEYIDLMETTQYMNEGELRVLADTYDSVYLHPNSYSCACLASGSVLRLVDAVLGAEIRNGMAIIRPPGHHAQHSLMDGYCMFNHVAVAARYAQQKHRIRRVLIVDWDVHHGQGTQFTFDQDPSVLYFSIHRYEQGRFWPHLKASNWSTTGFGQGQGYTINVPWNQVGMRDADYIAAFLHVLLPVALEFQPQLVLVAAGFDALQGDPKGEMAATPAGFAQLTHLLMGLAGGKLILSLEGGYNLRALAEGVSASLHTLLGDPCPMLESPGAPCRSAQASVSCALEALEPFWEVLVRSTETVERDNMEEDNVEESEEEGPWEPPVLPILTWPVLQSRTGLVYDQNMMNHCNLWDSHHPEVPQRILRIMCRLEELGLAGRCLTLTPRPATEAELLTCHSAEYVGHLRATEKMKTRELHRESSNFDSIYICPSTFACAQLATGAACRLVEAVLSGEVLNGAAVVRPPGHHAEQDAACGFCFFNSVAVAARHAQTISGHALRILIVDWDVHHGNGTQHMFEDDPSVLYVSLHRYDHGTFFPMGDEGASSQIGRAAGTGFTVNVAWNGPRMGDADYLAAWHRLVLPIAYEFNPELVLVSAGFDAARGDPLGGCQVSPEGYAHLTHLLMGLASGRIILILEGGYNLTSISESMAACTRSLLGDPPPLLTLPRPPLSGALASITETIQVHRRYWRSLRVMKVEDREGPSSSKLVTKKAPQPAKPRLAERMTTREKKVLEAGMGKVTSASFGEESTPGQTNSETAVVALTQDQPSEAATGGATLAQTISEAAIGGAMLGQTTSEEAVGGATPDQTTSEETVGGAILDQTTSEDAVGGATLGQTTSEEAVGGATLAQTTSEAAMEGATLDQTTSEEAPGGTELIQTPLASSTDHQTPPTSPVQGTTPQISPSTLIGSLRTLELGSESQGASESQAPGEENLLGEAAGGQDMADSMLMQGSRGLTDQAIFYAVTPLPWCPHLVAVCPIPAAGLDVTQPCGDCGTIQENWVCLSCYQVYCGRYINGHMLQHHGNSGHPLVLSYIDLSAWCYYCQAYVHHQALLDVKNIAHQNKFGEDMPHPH
Description: Inhibition of HDAC6.

The species named for experiment [5] is Homo sapiens. Description: Selectivity for HDAC6 over HDAC4.
For experiment [6], the species on record is Homo sapiens. Description: Selectivity for HDAC6 over HDAC1.
For experiment [7], the target named is Histone deacetylase 4 (Homo sapiens, UniProt P56524). Description: Inhibition of HDAC4.

For orientation: IC50 means the concentration needed to halve the response being measured. Low readings indicate higher potency, high ones lower potency.

Calls of active or inactive are those of the source. The calls are words filed in the database; no cut-off is given here.

Sequence of Histone deacetylase 4 (P56524 whole entry): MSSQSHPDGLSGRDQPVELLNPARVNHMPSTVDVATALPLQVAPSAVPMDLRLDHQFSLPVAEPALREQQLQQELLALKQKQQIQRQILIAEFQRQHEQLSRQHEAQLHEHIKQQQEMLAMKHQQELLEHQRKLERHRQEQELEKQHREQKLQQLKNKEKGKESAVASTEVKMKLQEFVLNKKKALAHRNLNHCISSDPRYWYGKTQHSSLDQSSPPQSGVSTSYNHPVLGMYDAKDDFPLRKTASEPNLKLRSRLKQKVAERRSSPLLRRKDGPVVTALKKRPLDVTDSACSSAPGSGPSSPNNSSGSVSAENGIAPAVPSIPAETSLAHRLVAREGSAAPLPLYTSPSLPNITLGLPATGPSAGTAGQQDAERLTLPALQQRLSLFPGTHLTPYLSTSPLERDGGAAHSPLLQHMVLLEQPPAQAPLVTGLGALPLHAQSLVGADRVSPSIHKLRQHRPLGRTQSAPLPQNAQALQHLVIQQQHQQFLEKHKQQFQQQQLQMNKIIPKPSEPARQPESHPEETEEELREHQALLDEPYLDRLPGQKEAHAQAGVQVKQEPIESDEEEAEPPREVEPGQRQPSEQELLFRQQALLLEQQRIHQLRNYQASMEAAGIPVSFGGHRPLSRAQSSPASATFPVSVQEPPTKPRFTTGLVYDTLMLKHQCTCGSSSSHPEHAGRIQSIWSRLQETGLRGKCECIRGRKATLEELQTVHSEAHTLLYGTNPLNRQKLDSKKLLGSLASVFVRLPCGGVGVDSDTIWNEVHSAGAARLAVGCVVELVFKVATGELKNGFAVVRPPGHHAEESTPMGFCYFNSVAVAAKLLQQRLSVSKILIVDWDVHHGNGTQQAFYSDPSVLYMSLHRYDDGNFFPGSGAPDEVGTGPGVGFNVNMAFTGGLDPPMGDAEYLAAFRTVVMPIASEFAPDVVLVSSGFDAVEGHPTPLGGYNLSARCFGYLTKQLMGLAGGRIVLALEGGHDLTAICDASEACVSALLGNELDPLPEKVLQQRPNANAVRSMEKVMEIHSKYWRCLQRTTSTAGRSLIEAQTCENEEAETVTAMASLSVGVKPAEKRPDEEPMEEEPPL
Sequence of Histone deacetylase 1 (Q13547 whole entry): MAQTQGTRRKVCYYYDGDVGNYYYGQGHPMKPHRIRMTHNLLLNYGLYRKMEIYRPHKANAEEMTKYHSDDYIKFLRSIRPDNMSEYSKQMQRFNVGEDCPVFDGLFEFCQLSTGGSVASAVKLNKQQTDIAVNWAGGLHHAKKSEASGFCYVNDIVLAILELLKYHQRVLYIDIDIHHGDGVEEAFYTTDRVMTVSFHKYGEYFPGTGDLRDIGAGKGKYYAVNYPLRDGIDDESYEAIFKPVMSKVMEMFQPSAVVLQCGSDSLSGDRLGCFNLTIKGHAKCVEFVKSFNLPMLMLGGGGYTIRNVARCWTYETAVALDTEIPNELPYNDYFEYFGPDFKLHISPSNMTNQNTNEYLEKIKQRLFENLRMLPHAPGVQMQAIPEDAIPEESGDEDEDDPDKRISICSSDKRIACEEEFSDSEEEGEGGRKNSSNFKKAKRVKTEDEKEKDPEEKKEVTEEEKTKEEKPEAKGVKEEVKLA

Consider `CC(C)C(=O)SCCCCC[C@H](NC(=O)OC(C)(C)C)C(=O)NC1CCCCCC1`, for which the Activity entry in experiment [1] was “Dose-dependent effect”.

On to `CC(C)C(=O)SCCCCCCC(=O)Nc1cccc(-c2ccccc2)c1`, for which the outcome in experiment [2] was Active.

`CC(C)(C)OC(=O)N[C@@H](CCCCCS)C(=O)NC1CCCCCC1`: the IC50 in experiment [3] is 900 nM; in experiment [4], 23 nM; in experiment [7] it was 840 nM. The Selectivity ratio in experiment [5] stood at 37; in experiment [6], 39.

For the molecule `CC(C)(C)OC(=O)N[C@@H](CCCCCS)C(=O)NC1CCCC1`, the IC50 in experiment [3] was 1210 nM; in experiment [4], 29 nM; in experiment [7], 1030 nM. Also, the Selectivity ratio in experiment [5] came to 36; in experiment [6] it was 42.

For `CC(C)C(=O)SCCCCCCC(=O)Nc1nc(-c2ccccc2)cs1`, the outcome in experiment [2] and in experiment [1] was Active.

Regarding `CC(C)(C)OC(=O)N[C@@H](CCCCCS)C(=O)NC1CCCCC1`, the figures for the IC50 in experiment [3], in experiment [4] and in experiment [7] were 1270 nM, 36 nM and 1140 nM, respectively. Besides, the figures for the Selectivity ratio in experiment [5] and in experiment [6] were 32 and 35, respectively.

Consider `CC(C)C(=O)SCCCCC[C@H](NC(=O)OC(C)(C)C)C(=O)NC1CCCCC1`, for which the Activity entry in experiment [1] was “Dose-dependent effect”.

`CC(C)C(=O)SCCCCC[C@H](NC(=O)OC(C)(C)C)C(=O)NC1CCCC1`: the Activity entry in experiment [1] was “Dose-dependent effect”.

On to `CC(C)C(=O)SCCCCC[C@H](NC(=O)OC(C)(C)C)C(=O)NC(C)(C)C`, for which, in experiment [1], the Activity result was “Dose-dependent effect”.
